# Results from ChEMBL document CHEMBL4513216, “Probing the Open Global Health Chemical Diversity Library for Multistage-Active Starting Points for Next-Generation Antimalarials” (ACS Infect Dis, 2020).
# Assay: Toxicity liver stage against HepG2, at 10uM
# Assay type: cell-based
# Parameters: test concentration 10 uM, cell line HepG2-A16-CD81EGFP
# Details: human, HepG2-A16-CD81EGFP cells; read-out: INHIBITION
# Method in brief: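 Uninfected HepG2-A16-CD81EGFP cells, 3 × 10^3 per well, 1536-well, plated on prespotted compound at 10 μM final, parasite-free screening media added to match infected plates; puromycin 10 μM positive, DMSO 0.5% negative; run in parallel with 48 h PbLuc assay at 37 °C, 5% CO2; viability by CellTiter-Glo luminescence, normalized to controls.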
row,SMILES,cytotoxicity at 10 µM
1,CCOc1cccc(C(=O)Nc2ccncc2)c1,8.59%
2,CN1CCOC[C@H]1c1nc(C(C)(C)C)c[nH]1,5.08%
3,COc1ccccc1C(=O)NC[C@H]1COCc2nc3c(C)cccc3n21,0.331%
4,CC(O)(CCc1ccccc1)CNC(=O)c1ccsc1 (centres undefined),-1.18%
5,CNC(=O)Cc1csc(NC(=O)C2CSCCC(=O)N2)n1 (centres undefined),-4.94%
6,O=C(c1ccco1)N1CC(S(=O)(=O)c2ccc(Cl)cc2)C1,-2.02%
7,O=C(Nc1ccccc1)C1CCCN(c2cc(-n3cncn3)ncn2)C1 (centres undefined),-2.1%
8,CCN1C[C@H]2CCN(C(=O)Nc3ccccc3C)CC[C@H]2S1(=O)=O,1.08%
9,Cc1csc([C@@H]2C[C@@H]3CCN(C(=O)c4cccn4C)C[C@H]3O2)n1,4.12%
10,O=C(O)c1nnn(-c2ccccc2F)c1-c1ccncc1,10.2%
11,CCC(=O)N1CCN(c2ncnc3c(C)nn(C)c23)CC1,-1.43%
12,COc1ccc(NS(=O)(=O)c2cnc(NC(C)=O)s2)cc1,10.9%
13,COC(=O)C1CCN(C(=O)c2nnc3ccc(C)cc3n2)CC1,11.7%
14,CCn1nc(C)c(NC(=O)CCn2ncc3cc(C)ccc32)c1C,10.8%
15,Cc1cc(C)c2cc(CNCc3cccnc3)c3nn(C)c(=O)n3c2c1,-6.11%
16,c1coc(-c2[nH]c3ncccc3c2CN2CCCOCC2)c1,-5.44%
17,CNc1nc(C)c(C(=O)N2CCCCC2CN2CCCCCC2)s1 (centres undefined),-2.5%
18,CCc1nc(Cn2nc(COC)oc2=O)cs1,-43.4%
19,CCN(C)S(=O)(=O)N1CCC(C(O)c2ccc(Cl)cc2)CC1 (centres undefined),5.84%
20,Cc1cn2c(n1)C(CNCc1cnn3ccccc13)CCC2 (centres undefined),1.78%
21,COc1ccc(C(NC(=O)NCc2nnc3n2CCC3)C2CC2)cc1 (centres undefined),11.7%
22,O=S(=O)(NCCCn1cncn1)c1ccc2c(c1)CCCC2,4.16%

row,SMILES,cytotoxicity at 10 µM
1,CC(C)COC(=O)N1CCN(C(=O)c2ccc3nccn3c2)CC1,12.6%
2,Cc1ccc2cccc(C(=O)NCC3CCN(C(C)C)C3)c2n1 (centres undefined),-9.97%
3,CCC1CN(CCCNS(C)(=O)=O)c2ccccc2O1 (centres undefined),-7.03%
4,CC(=O)N(C)Cc1ccccc1NCc1c(C)cccc1C,-4.54%
5,CN(CC(=O)NS(=O)(=O)c1ccc(F)cc1)Cc1ccccc1,14.3%
6,CNS(=O)(=O)c1ccc(CNC(=O)N2CCOC(C)C2)cc1 (centres undefined),9.15%
7,O=C(Cc1ccon1)N1CCN(c2ccc(F)cc2Cl)CC1,1.02%
8,CC(C)Cc1noc(CN(C)C2CCCC2)n1,0.274%
9,NC(=O)NC(=O)C(c1ccccc1)N1CCN(Cc2ccc(Cl)s2)CC1 (centres undefined),-6.7%
10,CC(=O)N1CCN(C(=O)CN2CCCC2c2c(C)nn(C)c2C)CC1 (centres undefined),6.34%
11,O=C(Cn1cccn1)Nc1ccc(N2CCCCC2)cc1,0.955%
12,Fc1cccc(CNc2cncc(-n3cccn3)n2)c1,0.959%
13,CCN(C1CCN(C(=O)c2cccc(Cl)c2)CC1)S(C)(=O)=O,0.209%
14,Cc1cc(C)n(-c2ccc(N3CCC(O)CC3)nc2)n1,-5.08%
15,O=C(NCc1cccc(-n2cncn2)c1)NCC(C1CC1)C1CC1,6.03%
16,CC(C)OCCOCc1cccc(NC(=O)NCc2cnn(C)c2)c1,-1.11%
17,O=C(NS(=O)(=O)Cc1ccc(F)cc1)C1CCOc2ccccc21 (centres undefined),-3.22%
18,CCN(CC)Cc1ccc(C(=O)NC2CCc3cc(Cl)ccc32)o1 (centres undefined),-3.81%
19,Cc1cccc(N(CCC(N)=O)C(=O)c2ccnc(C)n2)c1,-8.47%
20,Cc1ccc(S(=O)(=O)NCc2cnn(C)c2)c(F)c1,-13%
21,CC(CC(=O)N1CCCS1(=O)=O)c1ccccc1C(F)(F)F (centres undefined),8.92%
22,CCC1c2ccccc2CCN1CCCS(C)(=O)=O (centres undefined),1.75%

row,SMILES,cytotoxicity at 10 µM
1,Cc1noc(C)c1CN(C)Cn1c(=O)oc2ccccc21,-5.07%
2,CCn1nc2c(cc1=O)CN(CC(=O)N(C)c1nccs1)CC2,-4.58%
3,O=C(NC(C(=O)Nc1cc[nH]n1)c1ccccc1)C1CCC1 (centres undefined),-17.5%
4,CS(=O)(=O)Cc1cc(Cl)c2c(c1)OCCCO2,-2.55%
5,COC(=O)CCN1CCC(NC(=O)OC(C)(C)C)CC1,14.7%
6,COC(=O)c1ccc(N(C)C2CCC2)nn1,19.8%
7,CCN(C)c1ccc(CNS(=O)(=O)C2CCOCC2)cc1F,10.3%
8,COc1ccc(C(=O)N(C)Cc2cccc(C#N)c2)c(OC)c1OC,-17.1%
9,O=C(NCC(O)c1cccc(F)c1)c1cccnc1O (centres undefined),-1.68%
10,CC(=O)N1CCC2(C1)c1ccccc1S(=O)(=O)N2C (centres undefined),6.57%
11,O=C(c1ccco1)N1Cc2cnn(CC3CC3)c2C(COCC2CC2)C1 (centres undefined),4.04%
12,CCS(=O)(=O)NCC1Cn2nnc(-c3cccc(C)c3)c2CO1 (centres undefined),-120%
13,CCC1=N[C@@]2(CC[C@@H]3CN(C(=O)NCc4ccccc4)C[C@@H]32)C(=O)N1,-10.3%
14,CC[C@@H](CO)Nc1cc(-c2cn[nH]c2)ncn1,-4.78%
15,CN1CCCN(c2nccc(-c3cncnc3C3CCCCC3)n2)CC1,-6.25%
16,Cc1nc(C(C)C)ncc1C(=O)N1CCc2c(nc(N(C)C)[nH]c2=O)C1,14.3%
17,CN1C(=O)CC(C(=O)O)C12CCN(Cc1cc(Cl)ccc1F)CC2 (centres undefined),5.64%
18,Cc1ccc(C)c(N2CCN(CC3(O)CCNC3)CC2)c1 (centres undefined),-5.83%
19,Cn1cc(C2=CCN(CCCC(=O)Nc3ccc(C#N)cc3)CC2)cn1,-6.84%
20,CC(C)c1cc(C(=O)N2CCOC3(CCCC3)C2)no1,-6.2%
21,O=C(CN1CCCC1c1nc2cc(F)ccc2[nH]1)NCc1ccccn1 (centres undefined),-0.748%
22,Cc1nn(CCO)cc1CN1CCC(N2CCC(O)CC2)CC1,-0.931%

row,SMILES,cytotoxicity at 10 µM
1,CNc1cc(C(=O)NCCC2=CSC3=NCCCN23)ccn1,8.71%
2,Cc1cccnc1NCCNC(=O)C1CCN(C(=O)N(C)C)CC1,1.99%
3,CCC[C@H]1CN(CCS(C)(=O)=O)C[C@@H]1NC(=O)c1cc(CC)on1,-2.42%
4,CC(=O)c1ccc(NCc2cc3n(n2)CCCN(S(C)(=O)=O)C3)nc1,1.02%
5,Cn1ncc2c(N[C@H]3CCCC[C@@H]3O)nc(C(C)(C)C)nc21,-21.5%
6,CCCc1cnc(C)nc1N1CCC(Cn2cc(CO)nn2)CC1,-4.57%
7,CC(C)Oc1ccccc1OCCN1C(=O)CCNC1=O,-6.67%
8,COCCOC1CCN(C(C(=O)O)c2c(Cl)cccc2OC)CC1 (centres undefined),6.15%
9,c1cncc(CCc2nc(C3CC3)nn2-c2ccc3c(c2)OCCO3)c1,-0.833%
10,COCCc1ncc(CN2C[C@@H](C(=O)O)[C@H](C(C)C)C2)cn1,-5.35%
11,COc1ccc(C(=O)N2CCC(Oc3ccccc3)(C(=O)O)CC2)o1,11.6%
12,CC(C)c1nc(CN(C)C(=O)c2cn3ccsc3n2)cs1,8.35%
13,CC[C@@]1(O)CCN(CCCOc2ccc(C(N)=O)cc2)C[C@H]1O,-5.03%
14,Cc1cc(=O)[nH]c(SCC(=O)N(C)CC2Cc3ccccc3CN2C)n1 (centres undefined),-1.96%
15,O=C(NCC1CCS(=O)(=O)C1)N1CCN(c2cnccn2)CC1 (centres undefined),-7.21%
16,COc1cccc(CNCc2ccnc(N3CCOCC3)c2)c1OC,7.26%
17,O=C(Nc1cccc(C2SCCS2)c1)C1CCCN1c1nccs1 (centres undefined),-10.1%
18,Cc1nnc2n1CCN(CC(=O)N1CCc3ccccc3C1)C2,-9.27%
19,Cc1nc(NC(=O)c2ccc(-n3ncc(C#N)c3N)cc2)sc1C,7.13%
20,c1cc(CNCC2CNc3ccnn3C2)cc(Cn2cccn2)c1 (centres undefined),-19%
21,Cn1ccnc1CN1CCCN(C(=O)CC(C2CC2)C2CC2)CC1,-19.8%
22,Cc1cc(NC(=O)NCc2cccnc2OC2CCCC2)n(C)n1,-1.07%

row,SMILES,cytotoxicity at 10 µM
1,CCNC(=O)C(C)NC(=O)c1cnc(-c2ccc(C)cc2C)s1 (centres undefined),-18.7%
2,CCCc1n[nH]c(C2CN(Cc3nnc(C4CC4)n3C)CCO2)n1 (centres undefined),-2.36%
3,CC(C)C(NC(=O)NCCNc1ccccn1)c1cccs1 (centres undefined),-8.13%
4,CCN1CCN(C(=O)c2nc(C)n(-c3ccccc3Cl)n2)CC1,-2.87%
5,Cc1cc(C)cc(OCCC(=O)N2CCOCC2c2ncon2)c1 (centres undefined),-8.72%
6,Cc1oc(C)c(C(=O)NCc2cccnc2N(C)C)c1C,-0.292%
7,Cc1nc(C2CCCN2CC(=O)NCCOc2ccccc2)no1 (centres undefined),-6.54%
8,Cc1ncc(CNCC(C)O)c2cc(C(=O)c3ccc(Br)cc3)oc12 (centres undefined),1.39%
9,CC(C)CCN1CCc2[nH]nc(C(=O)N3CC=CC3)c2C1,-121%
10,O=C([C@@H]1C[C@@H]2CCN(CCc3ccccc3)C[C@H]2O1)N1CCCC1,0.307%
11,O=C(NC1CCC1)[C@@H]1C[C@@H]2CCN(Cc3cccs3)C[C@@H]2O1,5.38%
12,CN(C)C1CCC2(CCN(Cc3cccnc3)CC2)c2ccccc21 (centres undefined),3.15%
13,CN1CCN(C(=O)c2nc3c(o2)CN(C(=O)c2cccnc2)C3)CC1,-7.06%
14,CN(Cc1cccnc1)[C@@H]1CN(C(=O)c2ccno2)[C@@H]2CCCO[C@H]12,-118%
15,Cc1nc(CO[C@@H]2CN(Cc3cnn(C)c3)[C@@H]3COC[C@@H]32)cs1,-7.06%
16,Cc1ccc(CN2CCC3(CC2)CC(c2cccnc2)CO3)s1 (centres undefined),-9.7%
17,Fc1cccc(-c2nnn3c2COC(CNCc2nccs2)C3)c1 (centres undefined),-102%
18,COCCOCC1(CNC(=O)c2ccc(OC)cc2)C[C@@H](O)[C@@H](O)C1 (some centres undefined),0.0221%
19,O=C(c1ccccn1)N1C[C@H]2CC[C@@H](C1)N(C(=O)CCN1CCCC1)C2,3.92%
20,CCc1nccn1CCC(=O)N1C[C@@H]2CC[C@H]1CN(C(=O)N(C)C)C2,-14.4%
21,CN(C)c1cccc(C(=O)N2C[C@@H]3CC[C@H]2CN(C(=O)C2CCC2)C3)c1,-0.69%
